From PubChem BioAssay
Shown are actives, neighbours in structure and some others; about 0.51% of the full set was active somewhere.
PolyA inh: polyadenylation inhibitors in yeast reporter cells, primary screen, luminescence, S. cerevisiae; AID 1875, 2009; 300,000 tested, 0.02% active; S. cerevisiae SKY197-pL101 polyadenylation reporter, beta-gal luminescence; efflux-impaired pdr1/pdr3 knockout yeast; score 100 = 6 SD above DMSO; activity score, % at 12 µM;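 active = lowest replicate activity score at least 50, where 100 means six control SD above control mean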;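 also: yeast exposed to compound for 9 h at 30 °C; higher score means more reporter readthrough which indicates perturbed polyadenylation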
aDG glyco up: activators of alpha-DG glycosylation, primary screen, uHTS, Pro5-aDG cells, AlphaScreen; activation, % at 10 µM; AID 624168, 2012; 360,000 tested, 0.22% active; alpha-DG glycosylation AlphaScreen (IIH6); 0% Pro5, 100% B10-LARGE cell signal;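 active = activation of at least 8% versus controls, or a plate z-score of at least 8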;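 also: Pro5 are CHO cells carrying HIG-tagged alpha-DG that lacks glycosylation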
Rce1 inhib: yeast Rce1p protease inhibitors, primary screen, biochemical, fluorescence, cell-free homogeneous. AID 2563, 2010. 290,000 tested, 0.27% active. CAAX prenyl protease 2 (Saccharomyces cerevisiae (strain ATCC 204508 / S288c)), Q03530. calls only. yeast membranes, quenched prenylated peptide cleavage fluorescence;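 active = fall in fluorescence gain of 50% or more versus controls, with final raw signal at or below 3038400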
Target sequence (Q03530 whole entry, looked up): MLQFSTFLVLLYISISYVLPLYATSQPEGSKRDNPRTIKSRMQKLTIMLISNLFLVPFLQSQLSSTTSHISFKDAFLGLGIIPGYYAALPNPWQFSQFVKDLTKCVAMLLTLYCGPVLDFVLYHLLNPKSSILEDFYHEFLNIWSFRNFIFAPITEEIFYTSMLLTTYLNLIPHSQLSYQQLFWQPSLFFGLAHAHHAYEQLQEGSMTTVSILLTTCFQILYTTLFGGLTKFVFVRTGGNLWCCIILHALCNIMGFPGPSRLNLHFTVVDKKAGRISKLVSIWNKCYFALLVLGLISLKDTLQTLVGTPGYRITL
T cell modulator: modulators of CD8 T cell-vesicle binding, primary screen, mouse 2C CD8+ T cells, flow cytometry; 2C CD8+ T cell-vesicle binding; hits give low values; response (vesicle binding), % at 7 µM; 330,000 tested, 0.068% active; AID 2052, 2009;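 active = response, share of CD8 T cells binding vesicles, and their 90th percentile fluorescence all below set limits, cut at about 80% in these data, passing the limit was not always enough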;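 also: values below 100% mean blocked vesicle binding to the CD8+ T cells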
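Assay system: 2C TCR transgenic mouse naive CD8+ T cells, MACS-purified | Read-out: CD8+ gate FL2 mean fluorescence as % of same-row positive control | Signal: High-throughput flow cytometry with anti-B7-1 and anti-CD8 staining | Timing: Binding step 1.5 h, 37 °C, antibody labelling 20 min, ice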
Large screens that a line does not name were inactive.

Cc1cccc2cc(C#N)c(NCCNC(=S)NCCCN3CCOCC3)nc12	none
CCN(CC)CCNC(=O)CSc1c2c(nc3cc(Cl)ccc13)CCCC2	Rce1 inhib active
CCn1cc(/C=C(\NC(=O)c2ccccc2OC)C(=O)N2CCOCC2)c2ccccc21	none (no result: PolyA inh, Rce1 inhib, T cell modulator)
COc1ccc(OC)c(Cc2nnc(CCC(=O)N3CCN(C4CCCC4)CC3)o2)c1	Rce1 inhib active
Nc1nnnn1/N=C/c1cccc(OCc2ccccc2Cl)c1	Rce1 inhib active
CC(C)NC(=O)C1(C)CCN1C(=O)c1ccc(F)c(Cl)c1 (centres undefined)	none (no result: PolyA inh, Rce1 inhib, T cell modulator)
Cn1c(=O)c2c(ncn2CC(=O)OCC(=O)Nc2cccc(C#N)c2)n(C)c1=O	none (no result: PolyA inh, Rce1 inhib, T cell modulator)
O=C(N/N=C/c1cn(Cc2ccccc2)c2ccccc12)c1cc(O)cc(O)c1	Rce1 inhib active
O=C(c1cnc(Cl)c(Cl)c1)N1CCC(Cc2ccccc2)CC1	Rce1 inhib active
CCOC(=O)c1c(-c2ccccc2)oc2ccc(OCC(O)CNCCN(C)C)cc12 (centres undefined)	Rce1 inhib active
COc1ccc(/C(O)=C2/C(=O)C(=O)N(Cc3cccnc3)C2c2ccco2)cc1OC (centres undefined)	T cell modulator 48
CCOC(=O)C1CCCN(C(=O)CCn2nnnc2CN2CCOCC2)C1 (centres undefined)	Rce1 inhib active
O=C(Nc1nc2ccccc2[nH]1)c1ccccc1[N+](=O)[O-]	T cell modulator 30
CCc1cc(N2CCOCC2)cc2c1[nH]c1ccccc12	Rce1 inhib active (no result: PolyA inh)
O=C(Nc1ccc(OC(F)(F)F)cc1)Oc1ccccc1N1CCOCC1	none
Cc1cc(N2CCN(C(c3ccccc3)c3ccccc3)CC2)n2ncnc2n1	Rce1 inhib active
CCN1CCN(CC(O)COc2ccc(C)c(C)c2)CC1 (centres undefined)	none
O=C(COC(=O)c1ccccn1)NCCc1ccc(Cl)cc1	none (no result: PolyA inh, Rce1 inhib)
Nc1ccn([C@@H]2O[C@H](CNCc3cc(Cl)ccc3OCc3ccc(Cl)cc3)[C@@H](O)[C@H]2O)c(=O)n1	none (no result: PolyA inh, Rce1 inhib, T cell modulator)
OC(CNCCC1C=Nc2ccccc21)Cn1c2ccc(Cl)cc2c2cc(Cl)ccc21 (centres undefined)	Rce1 inhib active
CCC(CO)Oc1cc(NCc2ccc(C(C)(C)C)cc2)c2ncn(C(C)C)c2c1 (centres undefined)	aDG glyco up 5.2 (no result: PolyA inh, Rce1 inhib)
c1cnn(Cc2cnc(N3CCOCC3)s2)c1	Rce1 inhib active
Cc1c(C(=O)NCc2ccc(F)cc2)sc(=O)n1Cc1ccccc1	none (no result: PolyA inh, Rce1 inhib, T cell modulator)
COc1cc(/C=C2\SC(=S)N(NC(=O)c3cccnc3)C2=O)ccc1O	PolyA inh 86.2
CCCC(=O)N1CCN(c2ccc(NC(=O)c3cc4ccccc4o3)cc2Cl)CC1	Rce1 inhib active
COc1ccc2c(c1)C(=O)C(=O)N2CCS(=O)(=O)c1ccccc1	none
C/C(=N\Nc1cc(C)nc(-c2ccccc2O)n1)c1ccccc1	none
Cc1ccc(S(=O)(=O)/N=C2\C(=O)c3ccccc3C([O-])=C2n2cc[n+](CCC(C)C)c2)cc1	none
CCn1cc(/C=C(\NC(=O)c2ccccc2F)C(=O)N2CCCC2)c2ccccc21	Rce1 inhib active
CCN(C[C@H]1N[C@@](C)(C(=O)OC)[C@H]2C(=O)N(Cc3ccccc3)C(=O)[C@@H]12)C(=O)c1ccccc1	none (no result: PolyA inh, Rce1 inhib)
CCCCn1c(-c2sccc2C)n[nH]c1=S	Rce1 inhib active
CCC(CO)Oc1cc(NCc2ccc(O)cc2)c2ncn(C(C)C)c2c1 (centres undefined)	none (no result: PolyA inh, Rce1 inhib)
Nc1[nH]nc2nc3ccccc3cc12	none
Cc1nc2ncnn2c(N2CCN(C(c3ccccc3)c3ccccc3)CC2)c1C	none
COc1ccc(S(=O)(=O)NNC(=O)C23CC4CC(CC(C4)C2)C3)cc1	none
C/C(=N\NC(=O)COc1ccc(C)cc1[N+](=O)[O-])c1cccs1	PolyA inh 98
COCc1c(Br)c(C)[nH]c(=O)c1C#N	Rce1 inhib active
NC(=O)c1c(NC(=O)c2cccnc2Cl)sc2c1CCCC2	T cell modulator 0.0
O=C(O)CNC(=O)c1ccccc1Br	none
C(=C\c1ccco1)/C1=NN(c2ccccc2)C(c2ccco2)C1 (centres undefined)	aDG glyco up 7.2
CCN(CC)S(=O)(=O)c1cccc(-c2n[nH]c(=S)n2Cc2ccccc2)c1	Rce1 inhib active
COc1cc(NC(=O)c2cccc3c(-c4cnn(C)c4)coc23)cc(OC)c1OC	none (no result: PolyA inh, Rce1 inhib, T cell modulator)
CCn1cc(/C=C(\NC(=O)c2ccccc2F)C(=O)N2CCOCC2)c2ccccc21	Rce1 inhib active
C[N+](C)(C)C(Cc1c[nH]c2ccccc12)C(=O)[O-] (centres undefined)	none (no result: aDG glyco up, T cell modulator)
Cc1ccccc1NS(=O)(=O)c1ccc(C(=O)NCC(c2ccccc2)N(C)C)cc1 (centres undefined)	Rce1 inhib active
COC(=O)C1=CNC=C(C(=O)OC)C1c1cccc2ccccc12	Rce1 inhib active
O=C(NC1CCCCC1)C1CCCN1C(=O)Nc1ccccc1 (centres undefined)	none
CCn1cc(C(=O)NCCN(C)C)c(=O)c2cc(F)c(N3CCN(C)CC3)cc21	Rce1 inhib active
COc1cccc2sc3ccc(C#CC4(O)CCCCC4)cc3c(=O)c12	Rce1 inhib active
CCOC(=O)c1c(C)[nH]c(C)c1S(=O)(=O)N1CCN(C(=O)c2ccco2)CC1	none
COC(=O)c1nc(N)sc1-c1ccc(Cl)c(Cl)c1	Rce1 inhib active
CCCCn1c(-c2ccco2)n[nH]c1=S	none
CCn1c2ccccc2c2cc(/C=N/NC(=O)c3cc(O)cc(O)c3)ccc21	Rce1 inhib active
Cc1ccc(C)c(NC(=O)COC(=O)c2cc(=O)c3ccccc3o2)c1	none (no result: PolyA inh, Rce1 inhib, T cell modulator)
CCc1noc(C)c1C(=O)OCC(=O)N(C)c1c(N)n(Cc2ccccc2)c(=O)[nH]c1=O	none
CCOC(=O)C1CCCN(S(=O)(=O)c2ccc(C)cc2)C1 (centres undefined)	none
CCCOc1ccc(F)cc1-c1cc(C(=O)NCc2ccco2)[nH]n1	none (no result: PolyA inh, Rce1 inhib, T cell modulator)
C/C(CC(=O)Nc1ccc(Cl)cc1)=N\NC(=O)C(=O)N1CCCCC1	none (no result: PolyA inh)
NC1=C(Cl)C(=O)c2ccccc2C1=O	aDG glyco up 22 (no result: PolyA inh, Rce1 inhib, T cell modulator)
Cc1nn2c(NCCN(C)C)c3c(nc2c1-c1ccccc1)CCCC3	Rce1 inhib active
CCN1CCN(CC(O)COc2ccc3c(C)cc(=O)oc3c2)CC1 (centres undefined)	Rce1 inhib active
CCOC(=O)c1cc2c(=O)n3cccc(C)c3nc2n(CC(C)C)c1=NC(=O)c1ccco1	Rce1 inhib active
CC(=O)c1c(COC(=O)c2ccc(Cl)cc2)nc2ccccc2[n+]1[O-]	PolyA inh 90
